NCF1 inh: p47phox (human) inhibition; inhibition, % at 24.7 µM; P14598; AID 1274; hit rate 0.53% among 220,000; p47phox/p22phox peptide binding, fluorescence polarization, 2 h;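 active means inhibition above about 30%, limit read from the data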;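 further: 0% = p47phox with labelled peptide and 100% = labelled peptide alone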
Target sequence (P14598 whole entry, looked up): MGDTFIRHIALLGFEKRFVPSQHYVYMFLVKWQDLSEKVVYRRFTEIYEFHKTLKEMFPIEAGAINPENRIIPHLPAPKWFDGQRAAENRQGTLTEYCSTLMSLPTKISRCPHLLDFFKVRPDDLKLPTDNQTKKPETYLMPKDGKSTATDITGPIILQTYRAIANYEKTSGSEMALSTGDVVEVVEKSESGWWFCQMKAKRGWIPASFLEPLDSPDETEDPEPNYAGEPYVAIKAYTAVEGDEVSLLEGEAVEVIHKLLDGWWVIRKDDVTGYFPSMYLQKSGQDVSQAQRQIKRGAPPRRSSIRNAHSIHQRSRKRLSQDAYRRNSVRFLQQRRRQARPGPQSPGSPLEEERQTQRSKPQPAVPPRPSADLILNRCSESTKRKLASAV
RAM network inh: inhibitors of the yeast RAM network | AID 868 | S. cerevisiae dse1pr::URA3 reporter, 5-FOA growth OD615, 2 d; analog-sensitive cbk1-as2 kinase mutant strain | hit rate 1.8% among 190,000 | inhibition, % at 50 µM;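 active means inhibition above a set limit, 3 SD over mean compound inhibition, cut at about 8.4% in these data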;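 further: 0% = DMSO-only wells with no growth and 100% = 10 µM 1-NA-PP1 full growth; inhibition rescues growth on 5-FOA so higher OD means more RAM inhibition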
Dynein cargo inh: blocks dynein driven cargo transport along microtubules; z-score, hits read low; 3617.4 mouse cells, GR-EGFP nuclear translocation imaging; test concentration mostly 20 µM; stimulated with dexamethasone, 1 µM; active compounds read low; AID 1381; hit rate 0.47% among 220,000;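 active means plate z-score of nuclear minus cytoplasmic receptor signal below a set negative limit, without overly bright fluorescence or cell loss, cut at about -3.5 in these data, passing the limit was not always enough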;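 further: z-score of nuclear minus cytoplasmic ring GR-EGFP intensity difference per well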
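Buffer or medium: tet-free, stripped-serum medium; Also added: dexamethasone, 1.0 µM final; Technique: high-content fluorescence imaging after fixation; Times: 48 h induction, 1 h compound, 30 min dex at 37 °C; Read-out: per-cell GR-EGFP intensity, nucleus versus surrounding cytoplasmic ring, well-averaged.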
p-CIP stab down: compounds decreasing mouse p/CIP protein stability; Q05BA5; F442A p/CIP-EGFP cells, EGFP fluorescence, 16 h; decrease of EGFP signal, % at 10 µM; hit rate 0.01% among 290,000; AID 1984;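 active means EGFP signal decrease of at least 30% at 10 µM or well 3 SD below plate mean, unless failing retest; inactive means the rest, including hits failing retest or dose response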
* marks the source's active call; other numbers are inactive results; · = no result given. Compounds with a hit are over-represented: about 1.9% of the library has one in this group of screens.

SMILES	NCF1 inh	RAM network inh	Dynein cargo inh	p-CIP stab down
CCCCCc1c(C)[nH]c2nc3ccccc3n2c1=O	·	·	·	2
Cc1ccc2c(c1)C1C=CCC1C(C(=O)O)N2 (stereo not drawn)	6	8.7*	2.1	-8
CC(=O)N1C(=O)/C(=C2\SC(=S)N(NS(=O)(=O)c3ccc(C)cc3)C2=O)c2ccccc21	-40	11*	0.41	-8
CCOC(=O)CC(=O)CSc1nc(-c2ccc3c(c2)OCO3)cc(C(F)(F)F)c1C#N	-13	7	-0.62	-26
Cc1c(C)c2cc3c(C)coc3cc2oc1=O	·	·	·	-8
O=C(Nc1ccccc1C(=O)NCc1ccc(Cl)cc1)c1ccco1	31*	2	1.4	-9
CN(c1ccc(C(=O)NCCSC(C)(C)C)cc1)S(=O)(=O)c1ccccc1	-4	1	-0.64	-14
CC(C)OC(=O)CSc1nc2c(c(C3CC=CCC3)c1C#N)CCC2 (stereo not drawn)	-20	11*	-0.051	6
Cn1c(O)c(N=NC(=S)Nc2ccccc2F)c2cc(S(=O)(=O)N3CCOCC3)ccc21	-10	4	-1.1	5
CCOC(=O)c1c(-c2cccs2)csc1NC(=O)CSc1ncn[nH]1	-6	9.4*	0.67	-8
O=S(=O)(Nc1ncccn1)c1ccc(NC(=S)N2CCN(Cc3ccc(F)cc3Cl)CC2)cc1	·	·	·	-13
CCOC(=O)c1sc(NC(=O)c2cccc(S(=O)(=O)N3CCN(C)CC3)c2)cc1C	-14	0	-0.76	0
CCCOP(=O)(c1ccc(N(C)C)cc1)C(O)c1ccc(Cl)cc1 (stereo not drawn)	·	·	·	-10
CCSc1ccc(-c2nn(-c3ccccc3)cc2/C=C(/C#N)C(=O)NC)cc1	-15	4	-0.29	-6
CS/C(=N\S(=O)(=O)c1cccs1)Nc1ccc(Br)cc1F	-36	1	-0.39	-1
O=C(O)CC1c2ccccc2CCN1S(=O)(=O)c1ccc(F)cc1 (stereo not drawn)	·	·	·	-9
CCCCC(=O)Nc1sc2c(c1C(=O)OCC)CCC(C=O)=C2Cl	-12	9.2*	4.1	0
C=CCn1c(=O)c2c3c(sc2n2c(Nc4ccc(C(=O)OCC)cc4)nnc12)CCCC3	-6	8.5*	-0.54	5
COc1ccccc1OCCSc1nc2ccc([N+](=O)[O-])cc2s1	-60	1	-0.79	1
CCC(C)NC(=O)CSc1nc2cc3c(cc2c(=O)n1Cc1ccco1)OCO3 (stereo not drawn)	30*	1	0.029	7
CC1CCc2cc(F)cc3c(O)c(C(=O)NCC4CCCO4)c(=O)n1c23 (stereo not drawn)	8	11*	-0.67	2
CCc1cc(=S)n2c([nH]c3ccccc32)c1C#N	-5	2	-0.78	8
COc1ccccc1-c1cc(C(=O)N2CCCc3ccccc32)no1	-4	8	0.19	7
Cc1cc(Cl)ccc1Oc1ncc(-c2ccc(Cl)cc2)cn1	-5	11*	1.3	-8
O=C(O)c1nn(CCOc2cccc(Br)c2)c(=O)c2ccccc12	·	·	·	-10
SMILES	NCF1 inh	RAM network inh	Dynein cargo inh	p-CIP stab down
O=C(Nc1ccc(N2C(=O)C3C4C=CC(C4)C3C2=O)cc1Cl)c1cccs1 (stereo not drawn)	-4	9.8*	0.75	-27
Cc1ccc2nc(-c3ccc(NC(=O)CCN4C(=O)c5ccccc5C4=O)cc3)sc2c1	-2	3	0.23	-9
O=c1cc(CN2CC(O)Cc3ccc4ccccc4c32)nc2sccn12 (stereo not drawn)	-6	3	1.3	-2
Cc1ccc(NC(=S)N=Nc2c(O)n(C)c3ccc(S(=O)(=O)N4CCOCC4)cc23)cc1C	-11	9.4*	-0.93	2
CCOc1cc(/C=C(/C#N)c2nc3ccccc3[nH]2)ccc1OCc1ccc(C(=O)O)o1	-34	9.1*	-0.28	-3
CCNc1c(NS(=O)(=O)c2ccc(F)c(Cl)c2)c(=O)oc2ccccc12	·	·	·	8
O=C(Nc1ccc2c(c1)OCCO2)C(=S)NCc1ccccc1	-6	8.7*	0.18	-13
COc1ccc(Nc2cc(C(=O)NCCCN3CCN(C)CC3)c3ccccc3n2)cc1OC	73*	0	-0.54	9
COCCNC(=O)[C@H]1C[C@@H]1[C@H](NP(=O)(c1ccccc1)c1ccccc1)c1ccccc1	-3	0	-0.32	-2
CCn1c(=O)cc(OCC(=O)NCCCN2CC(C)CC(C)C2)c2ccccc21 (stereo not drawn)	68*	1	-0.53	5
O=C(CSc1ccc([N+](=O)[O-])cc1)NNC(=O)c1ccccc1F	·	·	·	-9
COc1cccc(C2CC(c3cccs3)=NN2C(=O)CSc2nc3c(cnn3-c3ccc(F)cc3)c(=O)[nH]2)c1OC (stereo not drawn)	-6	11*	0.72	-5
